Source: ChEMBL document CHEMBL4699638, “A Multipronged Approach Establishes Covalent Modification of β-Tubulin as the Mode of Action of Benzamide Anti-cancer Toxins” (J Med Chem, 2020)
Activity calls are given as the source filed them. No cut-off for these calls is given here.

Experiments:
518T2 [1] = assay: Binding affinity to beta-tubulin in mouse 518T2 cells measured after 1.5 hrs using Alexa Fluor 532 dye by copper-mediated click reaction based SDS PAGE analysis; format: cell-based
Method in brief: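 Competition format in 518T2 murine SCLC cells, 1 million per well in DMEM with 5% FBS. Analogs in DMSO (100 nM to 50 μM) were dispensed first and cells plated onto them. Next day alkyne probe 24 (5 μM) was added for 1.5 h at 37 °C, 5% CO2. EC50 was taken from displacement of the 50 kDa band.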

518T2 [2] = assay: Cell cycle arrest in mouse 518T2 cells assessed as increase in accumulation at G2/M-phase at 300 nM measured after 24 hrs by propidium iodide staining based flow cytometry; format: functional
Method in brief: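 518T2 murine SCLC cells were exposed for 24 h to compound (300 nM) or DMSO vehicle. Cell cycle distribution was then read by flow cytometry.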

319N1 [3] = assay: (§1) Anticancer activity against mouse 319N1 cells assessed as reduction in cell viability measured after 72 hrs by celltiter-glo assay; format: functional, cell-based
Method in brief: (§2)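 Cells seeded in duplicate at 10,000 per well in DMEM with 5% FBS and incubated overnight. Compounds were then added as a 10-point dose response. After 72 h, viability was read by CellTiter-Glo luminescence, with the reagent diluted 1:1 in PBS/1% Triton-X. Values were normalized to DMSO-treated cells and IC50 was derived from curve fitting.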

518T2 [4] = assay: Binding affinity to beta-tubulin in mouse 518T2 cells at 0.1 to 50 uM measured after 1.5 hrs using Alexa Fluor 532 dye by copper-mediated click reaction based SDS PAGE analysis; format: cell-based; settings: dose microM 0.1-50, time 1.5 hrs
Method in brief: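 Competition assay in 518T2 cells (1 million per well, DMEM with 5% FBS). Test analogs in DMSO were dispensed first at 100 nM to 50 μM and the cells plated onto them. The next day, alkyne probe (5 μM) was added for 1.5 h at 37 °C. Lysis was in 1% SDS HEPES buffer, followed by a click reaction with fluorescent azide, SDS-PAGE, and EC50 from displacement of the p50 band.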

[5] = as §1; format: functional, cell-based; settings: 319N1, 72 h; method in brief: as §2
[6] = biological target: Tubulin beta-3 chain (Homo sapiens) (UniProt Q13509); assay: Binding affinity to recombinant human C-terminal His-tagged beta3-tubulin expressed in insect cells assessed as reduction in microtubule growth measured up to 30 mins by microscopic analysis; settings: dose microM 1-10, time min <=30
Chain of Tubulin beta-3 chain (Homo sapiens) (Q13509 whole entry): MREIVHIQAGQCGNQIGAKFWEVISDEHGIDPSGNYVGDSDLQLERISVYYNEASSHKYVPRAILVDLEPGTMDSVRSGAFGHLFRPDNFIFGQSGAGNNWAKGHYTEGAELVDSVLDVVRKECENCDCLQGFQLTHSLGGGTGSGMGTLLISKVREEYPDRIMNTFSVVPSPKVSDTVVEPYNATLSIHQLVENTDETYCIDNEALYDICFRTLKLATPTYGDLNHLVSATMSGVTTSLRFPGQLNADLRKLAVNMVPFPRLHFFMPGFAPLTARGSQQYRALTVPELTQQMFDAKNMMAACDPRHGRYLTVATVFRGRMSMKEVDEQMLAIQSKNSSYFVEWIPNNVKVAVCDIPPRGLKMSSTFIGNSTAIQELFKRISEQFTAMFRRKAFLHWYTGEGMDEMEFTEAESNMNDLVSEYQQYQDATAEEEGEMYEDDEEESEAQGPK
Method in brief: (§3)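 Human αβ-tubulin (TUBA1B plus TUBB3 with cleavable C-terminal His-tag) was expressed in Tni insect cells. It was purified by Ni-affinity, TEV cleavage and anion exchange, then kept in BRB80 with 50 μM GTP. Growth was measured by DIC time-lapse at 30 °C on GMPCPP seeds in 144 mM PIPES pH 6.9 buffer with 1 mM GTP and 4% DMSO, over about 30 min. Compound was tested at 1, 5 and 10 μM; growth rates were measured per microtubule over two trials.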

[7] = biological target: Tubulin beta-3 chain (Homo sapiens) (UniProt Q13509); assay: Binding affinity to recombinant human C-terminal His-tagged beta3-tubulin expressed in insect cells assessed as reduction in microtubule growth by measuring microtubule growth rate at 1 uM measured up to 30 mins by microscopic analysis (reference value: 0.83 micrometer/min); settings: time min <=30; method in brief: as §3
[8] = biological target: Tubulin beta-3 chain (Homo sapiens) (UniProt Q13509); assay: Binding affinity to recombinant human C-terminal His-tagged beta3-tubulin expressed in insect cells assessed as reduction in microtubule growth by measuring microtubule growth rate at 10 uM measured up to 30 mins by microscopic analysis (reference value: 0.83 micrometer/min); settings: time min <=30; method in brief: as §3
Bos taurus [9] = organism: Bos taurus; assay: Binding affinity to bovine brain beta-tubulin assessed as reduction in microtubule growth at 0.5 uM measured up to 30 mins by microscopic analysis; format: tissue-based; settings: time min <=30
Method in brief: (§4)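 Microtubule growth from brain tubulin was imaged by time-lapse DIC microscopy at 30 °C on biotinylated GMPCPP seeds bound to neutravidin coverslips. Frames were taken every 50 ms and averaged in batches of 30; recordings ran about 30 min. Growth rates were quantified per microtubule.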

518T2 [10] = assay: Binding affinity to beta-tubulin in mouse 518T2 cells at 0.05 to 50 uM measured after 1.5 hrs using Alexa Fluor 532 dye by copper-mediated click reaction based SDS PAGE analysis; format: cell-based; settings: dose microM 0.05-50, time 1.5 hrs
Method in brief: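 518T2 cells were plated at 1 million per well in DMEM with 5% FBS. The next day, alkyne probe in DMSO was added at 50 nM to 50 μM for 1.5 h at 37 °C in 5% CO2. Cells were washed, lysed in 1% SDS buffer (50 mM HEPES pH 7.4, 10 mM KCl, 2 mM MgCl2, benzonase), click-reacted with Alexa Fluor 532 azide and resolved by SDS-PAGE fluorescence.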

518T2 [11] = assay: Binding affinity to beta-tubulin in mouse 518T2 cells measured after 1.5 hrs using diazo biotin azide dye by silver staining based based SDS PAGE analysis; format: cell-based
Method in brief: (§5)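 518T2 cells were grown at large scale (100 mg protein per condition) and treated with covalent or non-covalent alkyne probe. Lysates were clicked to 100 μM diazo biotin azide, acetone-precipitated, resolubilized in 4% SDS/PBS, and captured on streptavidin beads for 1 h at 25 °C. Eluates were run on silver-stained SDS-PAGE or analyzed by nano-LC-MS/MS (Orbitrap, HCD). Peptide abundance was normalized to the non-covalent probe sample.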

[12] = biological target: Tubulin beta-5 chain (Mus musculus) (UniProt P99024); assay: Binding affinity to beta5-tubulin in mouse 518T2 cells measured after 1.5 hrs by LC-MS/MS analysis; format: cell-based; method in brief: as §5
Chain of Tubulin beta-5 chain (Mus musculus) (P99024 whole entry, the tested form may be a part): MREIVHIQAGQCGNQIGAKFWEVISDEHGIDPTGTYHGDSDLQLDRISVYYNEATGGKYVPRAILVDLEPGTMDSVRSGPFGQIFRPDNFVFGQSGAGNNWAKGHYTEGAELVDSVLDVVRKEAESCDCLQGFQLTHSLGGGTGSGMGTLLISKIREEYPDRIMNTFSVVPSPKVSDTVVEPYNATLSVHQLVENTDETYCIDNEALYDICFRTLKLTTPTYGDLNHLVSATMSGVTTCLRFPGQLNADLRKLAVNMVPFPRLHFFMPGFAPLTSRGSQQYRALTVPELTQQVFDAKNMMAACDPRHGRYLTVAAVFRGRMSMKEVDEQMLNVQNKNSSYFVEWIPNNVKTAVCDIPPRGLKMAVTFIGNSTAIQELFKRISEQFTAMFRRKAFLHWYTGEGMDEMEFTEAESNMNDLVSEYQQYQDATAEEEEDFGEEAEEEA

[13] = biological target: Tubulin beta-5 chain (Mus musculus) (UniProt P99024); assay: Binding affinity to beta5-tubulin (217 to 241 residues) in mouse 518T2 cells measured after 1.5 hrs by LC-MS/MS analysis; format: cell-based; method in brief: as §5
[14] = (§6) Anticancer activity against mouse 319N1 clone C cells assessed as reduction in cell viability measured after 72 hrs by celltiter-glo assay; format: functional, cell-based; settings: 319N1, 72 h; method in brief: as §2
319N1 [15] = assay: Anticancer activity against Msh2-deficient mouse 319N1 cells assessed as reduction in cell viability measured after 72 hrs by celltiter-glo assay; format: functional, cell-based; method in brief: as §2
319N1 [16] = assay: Anticancer activity against mouse 319N1 clone A cells assessed as reduction in cell viability measured after 72 hrs by celltiter-glo assay; format: functional, cell-based; method in brief: as §2
319N1 [17] = assay: Anticancer activity against mouse 319N1 clone B cells assessed as reduction in cell viability measured after 72 hrs by celltiter-glo assay; format: functional, cell-based; method in brief: as §2
319N1 [18] = assay: as §6; format: functional, cell-based; method in brief: as §2
319N1 [19] = assay: Anticancer activity against mouse 319N1 clone D cells assessed as reduction in cell viability measured after 72 hrs by celltiter-glo assay; format: functional, cell-based; method in brief: as §2
319N1 [20] = assay: Anticancer activity against mouse 319N1 clone E cells assessed as reduction in cell viability measured after 72 hrs by celltiter-glo assay; format: functional, cell-based; method in brief: as §2
Bos taurus [21] = organism: Bos taurus; assay: Binding affinity to bovine brain beta-tubulin assessed as reduction in microtubule growth at 1 uM measured up to 30 mins by microscopic analysis relative to control; parameters: scale not given: the % may be the effect or the level left; settings: time min <=30; method in brief: as §4
[22] = biological target: Tubulin beta-3 chain (Homo sapiens) (UniProt Q13509); assay: Binding affinity to recombinant human C-terminal His-tagged beta3-tubulin expressed in insect cells assessed as reduction in microtubule growth up to 10 uM measured up to 30 mins by microscopic analysis; settings: dose microM <=10, time min <=30; method in brief: as §3
518T2 [23] = assay: Inhibition of colony formation in mouse 518T2 cells harboring Tubb5 T238A mutant at 400 nM measured after 2 weeks by crystal violet staining based assay; format: functional, cell-based
Method in brief: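 518T2 cells were transfected with Cas9-sgRNA complexes targeting Tubb5 plus an oligonucleotide repair template encoding T238A, or a sham control. They were selected with compound at 400 nM for 2 weeks, and the plates were then stained with crystal violet to visualize resistant colonies.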

COc1cc2c(c(OC)c1OC)-c1ccc(OC)c(=O)cc1[C@@H](NC(C)=O)CC2
inhibition (518T2 [1]): Dose-dependent effect | Activity (518T2 [2]): Active

O=C(c1ccc(Cl)cc1)N1CCN(c2ccccc2)CC1
Activity (319N1 [3]): inactive

CC[C@]1(O)C[C@H]2CN(CCc3c([nH]c4ccccc34)[C@@](C(=O)OC)(c3cc4c(cc3OC)N(C=O)[C@H]3[C@@](O)(C(=O)OC)[C@H](OC(C)=O)[C@]5(CC)C=CCN6CC[C@]43[C@@H]65)C2)C1
beta-tubulin binding (probe competition, active/inactive) (518T2 [4]): inactive

Cc1ccc(Cl)cc1N1CCN(C(=O)c2cccc([N+](=O)[O-])c2Cl)CC1
IC50 [5]: 12400 nM

COc1ccc(N2CCN(C(=O)c3ccc(Cl)c([N+](=O)[O-])c3)CC2)cc1
IC50 [5]: 40300 nM

Cc1ccc(Cl)cc1N1CCN(C(=O)c2ccc(Cl)cc2[N+](=O)[O-])CC1
IC50 [5]: 17000 nM

Cc1ccc(Cl)cc1N1CCN(C(=O)c2ccc(F)c([N+](=O)[O-])c2)CC1
beta-tubulin binding (probe competition, active/inactive) (518T2 [4]): Active

Cc1ccc(C)c(N2CCN(C(=O)c3ccc(Cl)c([N+](=O)[O-])c3)CC2)c1
IC50 [5]: 1040 nM

Cc1ccc(Cl)cc1N1CCN(C(=O)c2ccc([N+](=O)[O-])c(Cl)c2)CC1
IC50 [5]: 4680 nM

O=C(c1ccc(Cl)c([N+](=O)[O-])c1)N1CCN(c2cc(Cl)ccc2Cl)CC1
IC50 [5]: 458 nM

O=C(c1ccc(Cl)c([N+](=O)[O-])c1)N1CCN(c2ccc(F)cc2F)CC1
IC50 [5]: 24700 nM

O=C(c1ccc(Cl)c([N+](=O)[O-])c1)N1CCN(c2ccccc2F)CC1
IC50 [5]: 7940 nM

COc1cc(OC)cc(N2CCN(C(=O)c3ccc(C=O)c([N+](=O)[O-])c3)CC2)c1
IC50 [5]: 127 nM | Activity [6]: Dose-dependent effect | Activity [7]: 0.67 um/min | Activity [8]: 0.31 um/min | Activity (Bos taurus [9]): Active

Cc1ccc(N2CCN(C(=O)c3ccc(Cl)c([N+](=O)[O-])c3)CC2)c(C)c1
IC50 [5]: 6990 nM

Cc1cccc(N2CCN(C(=O)c3ccc(Cl)c([N+](=O)[O-])c3)CC2)c1
IC50 [5]: 1420 nM | beta-tubulin binding (probe competition, active/inactive) (518T2 [4]): Active

C#CCOc1cccc(N2CCN(C(=O)c3ccc(C)c([N+](=O)[O-])c3)CC2)c1
IC50 [5]: 13000 nM | Activity (518T2 [10]): inactive | Activity (518T2 [11]): inactive

N#Cc1cccc(N2CCN(C(=O)c3ccc(Cl)c([N+](=O)[O-])c3)CC2)c1
IC50 [5]: 593 nM

COc1cccc(N2CCN(C(=O)c3ccc(Cl)c([N+](=O)[O-])c3)CC2)c1
IC50 [5]: 1560 nM | beta-tubulin binding (probe competition, active/inactive) (518T2 [4]): Active

O=C(c1ccc(Cl)c([N+](=O)[O-])c1)N1CCN(c2ccc(F)cc2)CC1
IC50 [5]: 21000 nM

O=C(c1ccc(Cl)c([N+](=O)[O-])c1)N1CCN(c2cccc(Cl)c2)CC1
IC50 [5]: 694 nM

C#CCOc1cccc(N2CCN(C(=O)c3ccc(Cl)c([N+](=O)[O-])c3)CC2)c1
IC50 [5]: 1190 nM | Activity (518T2 [10]): Active | Activity (518T2 [11]): Active | Activity [12]: Active | Activity [13]: Active

Cc1ccc(Cl)cc1N1CCN(C(=O)c2ccc(I)c([N+](=O)[O-])c2)CC1
beta-tubulin binding (probe competition, active/inactive) (518T2 [4]): Active

O=C(c1ccc(Cl)c([N+](=O)[O-])c1)N1CCN(c2ccccc2Cl)CC1
IC50 [5]: 2950 nM | beta-tubulin binding (probe competition, active/inactive) (518T2 [4]): Active

Cc1ccc(Cl)cc1N1CCN(C(=O)c2ccc(Cl)c([N+](=O)[O-])c2)CC1
beta-tubulin binding (probe competition, active/inactive) (518T2 [4]): Active | IC50 [14]: 1480 nM

Cc1ccc(Cl)cc1N1CCN(C(=O)c2ccc(OC(F)(F)F)c([N+](=O)[O-])c2)CC1
IC50 [5]: 20 nM

O=C(c1cccc([N+](=O)[O-])c1)N1CCN(c2ccccc2)CC1
Activity (319N1 [3]): inactive

COc1cc([C@@H]2c3cc4c(cc3[C@@H](O[C@@H]3O[C@@H]5CO[C@@H](C)O[C@H]5[C@H](O)[C@H]3O)[C@H]3COC(=O)[C@H]23)OCO4)cc(OC)c1O
Activity (319N1 [15]): Active | Activity (319N1 [16]): Active | Activity (319N1 [17]): Active | Activity (319N1 [18]): Active | Activity (319N1 [19]): Active | Activity (319N1 [20]): Active

Cc1ccc(Cl)cc1N1CCN(C(=O)c2ccc(Br)c([N+](=O)[O-])c2)CC1
IC50 [5]: 55 nM | beta-tubulin binding (probe competition, active/inactive) (518T2 [4]): Active | Activity (518T2 [2]): Active | Activity (Bos taurus [21]): 80% | Activity [22]: inactive | inhibition (518T2 [23]): inactive

COC(=O)c1c(C)oc2ccc(NS(=O)(=O)c3ccc(Cl)c([N+](=O)[O-])c3)cc12
IC50 [5]: 2800 nM | inhibition (518T2 [1]): Dose-dependent effect | IC50 [14]: 7570 nM

Cc1ccc(Cl)cc1N1CCN(C(=O)c2cc(Cl)cc([N+](=O)[O-])c2)CC1
IC50 [5]: 4870 nM

O=C(c1ccc(Cl)c([N+](=O)[O-])c1)N1CCN(c2cccc(Br)c2)CC1
IC50 [5]: 866 nM | beta-tubulin binding (probe competition, active/inactive) (518T2 [4]): Active
